According to ChEMBL document CHEMBL4177742, “Synthesis and biological evaluation of 4β-(thiazol-2-yl)amino-4'-O-demethyl-4-deoxypodophyllotoxins as topoisomerase-II inhibitors” (Bioorg Med Chem Lett, 2018):
Values belong to the molecule of their own block, whether it stands above or below them. The source made the active and inactive calls. The calls are words filed in the database; no cut-off is given here.

Legend:
[1] = system: HepG2; experiment: Cytotoxicity against human HepG2 cells assessed as reduction in inhibition of cell growth incubated for 48 hrs by MTT assay; format: functional, cell-based; details: HepG2, 48 h
[2] = system: LoVo; experiment: Cytotoxicity against human LoVo cells assessed as reduction in inhibition of cell growth incubated for 48 hrs by MTT assay; format: functional, cell-based
[3] = system: HeLa; experiment: Cytotoxicity against human HeLa cells assessed as reduction in inhibition of cell growth incubated for 48 hrs by MTT assay; format: functional, cell-based
[4] = system: A549; experiment: Cytotoxicity against human A549 cells assessed as reduction in inhibition of cell growth incubated for 48 hrs by MTT assay; format: functional, cell-based; details: A549, 48 h
[5] = system: WI-38; experiment: Cytotoxicity against human WI38 cells assessed as reduction in inhibition of cell growth incubated for 48 hrs by MTT assay; format: cell-based; details: WI-38, 48 h
[6] = system: A549; experiment: Inhibition of topoisomerase 2beta protein expression in human A549 cells at 1 to 10 uM incubated for 12 hrs by Western blotting; format: functional, cell-based
In short: (§1)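 Topo-IIα and topo-IIβ expression was measured in A549 cells treated 12 h at 1, 5 and 10 μM, with etoposide (5 μM) as a reference treatment.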

[7] = system: A549; experiment: Induction of DNA double stranded breaks in human A549 cells assessed as increase in p73 protein levels at 1 to 10 uM incubated for 12 hrs by Western blotting; format: functional, cell-based
In short: (§2)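 A549 cells exposed for 12 h to 1, 5 or 10 μM alongside vehicle and etoposide (5 μM) as a reference. Lysates were probed by western blotting for phospho-H2AX (Ser-139, γH2AX), p73 and phospho-ATM.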

[8] = system: A549; experiment: Induction of cell cycle arrest in human A549 cells assessed as reduction in accumulation at G1 phase at 1 to 5 uM incubated for 12 hrs by propidium iodide staining based FACS analysis
[9] = system: A549; experiment: Induction of DNA double stranded breaks in human A549 cells assessed as increase in gamma-H2Ax level at 1 to 10 uM incubated for 12 hrs by Western blotting; format: functional, cell-based; in short: as §2
[10] = system: A549; experiment: Induction of cell cycle arrest in human A549 cells assessed as increase in cdc2(p34) protein level at 1 to 10 uM incubated for 12 hrs by Western blotting; format: functional, cell-based
In short: (§3)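 For G2/M regulators, A549 cells were exposed 12 h to 1, 5 or 10 μM and analysed by western blotting for cyclin B1 and cdc2(p34).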

[11] = system: A549; experiment: Induction of cell cycle arrest in human A549 cells assessed as increase in accumulation at G2/M phase at 1 to 5 uM incubated for 12 hrs by propidium iodide staining based FACS analysis
[12] = target: DNA topoisomerase 2-alpha (Homo sapiens) (UniProt P11388); experiment: Inhibition of topoisomerase 2alpha in human A549 cells assessed as reduction in enzyme-mediated super coliling activity by measuring induction of pBR322 DNA relaxation at 100 uM incubated for 12 hrs by ethidium bromide staining based agarose gel electrophoresis method; format: cell-based
[13] = system: A549; experiment: Induction of DNA double stranded breaks in human A549 cells assessed as increase in gamma-H2Ax level at 1 to 5 uM incubated for 12 hrs by DAPI staining based immunofluorescence assay; format: functional, cell-based
In short: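 A549 cells were treated 12 h with vehicle, 1 μM or 5 μM, then immunostained with anti-γH2AX antibody and counterstained with DAPI. Nuclear γH2AX foci were scored by immunofluorescence as a marker of DNA double-strand breaks.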

[14] = system: A549; experiment: Inhibition of topoisomerase 2alpha protein expression in human A549 cells at 1 to 10 uM incubated for 12 hrs by Western blotting; format: functional, cell-based; in short: as §1
[15] = system: A549; experiment: Induction of cell cycle arrest in human A549 cells assessed as increase in cyclin B1 protein level at 1 to 10 uM incubated for 12 hrs by Western blotting; format: functional, cell-based; in short: as §3
[16] = system: A549; experiment: Induction of DNA double stranded breaks in human A549 cells assessed as increase in ATM phosphorylation levels at 1 to 10 uM incubated for 12 hrs by Western blotting; format: functional, cell-based; in short: as §2

Chain of DNA topoisomerase 2-alpha (Homo sapiens) (P11388 whole entry): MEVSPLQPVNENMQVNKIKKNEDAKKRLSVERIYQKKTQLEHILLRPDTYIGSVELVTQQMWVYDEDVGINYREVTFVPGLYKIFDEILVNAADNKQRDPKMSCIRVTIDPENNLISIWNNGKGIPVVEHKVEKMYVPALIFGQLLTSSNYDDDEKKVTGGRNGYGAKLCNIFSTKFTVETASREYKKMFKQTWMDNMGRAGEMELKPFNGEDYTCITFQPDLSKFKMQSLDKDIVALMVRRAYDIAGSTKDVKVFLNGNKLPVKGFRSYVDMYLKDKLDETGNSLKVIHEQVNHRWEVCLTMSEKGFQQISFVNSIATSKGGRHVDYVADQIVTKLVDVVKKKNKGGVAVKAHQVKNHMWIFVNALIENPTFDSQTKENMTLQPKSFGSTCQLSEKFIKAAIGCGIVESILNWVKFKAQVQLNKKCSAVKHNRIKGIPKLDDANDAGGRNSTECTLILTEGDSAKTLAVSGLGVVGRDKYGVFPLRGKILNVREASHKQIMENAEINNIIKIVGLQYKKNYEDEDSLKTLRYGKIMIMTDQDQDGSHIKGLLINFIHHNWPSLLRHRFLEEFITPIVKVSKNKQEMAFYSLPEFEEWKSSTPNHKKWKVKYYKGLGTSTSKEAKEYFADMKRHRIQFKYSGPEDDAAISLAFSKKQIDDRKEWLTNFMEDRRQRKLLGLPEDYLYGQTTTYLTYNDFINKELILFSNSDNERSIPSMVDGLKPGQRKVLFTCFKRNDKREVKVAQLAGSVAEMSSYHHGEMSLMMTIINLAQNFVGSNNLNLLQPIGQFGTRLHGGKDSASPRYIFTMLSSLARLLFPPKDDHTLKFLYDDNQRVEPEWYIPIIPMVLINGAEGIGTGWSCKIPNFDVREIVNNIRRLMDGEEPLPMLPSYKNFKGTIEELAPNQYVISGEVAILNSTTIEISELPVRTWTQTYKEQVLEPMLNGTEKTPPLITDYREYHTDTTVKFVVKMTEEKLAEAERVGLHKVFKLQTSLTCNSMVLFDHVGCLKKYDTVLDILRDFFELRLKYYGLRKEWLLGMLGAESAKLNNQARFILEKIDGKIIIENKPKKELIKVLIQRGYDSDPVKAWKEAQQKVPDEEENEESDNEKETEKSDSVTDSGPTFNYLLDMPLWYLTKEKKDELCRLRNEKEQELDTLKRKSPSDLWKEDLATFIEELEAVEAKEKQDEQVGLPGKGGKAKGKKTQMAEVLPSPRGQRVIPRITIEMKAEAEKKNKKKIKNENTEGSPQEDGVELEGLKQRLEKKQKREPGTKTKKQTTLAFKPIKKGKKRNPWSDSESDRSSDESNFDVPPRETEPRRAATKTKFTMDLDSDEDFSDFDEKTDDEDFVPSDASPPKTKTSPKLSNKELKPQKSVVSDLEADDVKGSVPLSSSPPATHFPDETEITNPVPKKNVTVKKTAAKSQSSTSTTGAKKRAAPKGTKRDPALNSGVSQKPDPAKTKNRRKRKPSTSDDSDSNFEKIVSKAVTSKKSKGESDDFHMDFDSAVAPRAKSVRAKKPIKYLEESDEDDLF

Structure (SMILES): COc1cc([C@@H]2c3cc4c(cc3[C@@H](Nc3nc(CC(=O)O)cs3)[C@H]3COC(=O)[C@H]23)OCO4)cc(OC)c1O
IC50 [1]: 9.3 µM | IC50 [2]: 10.3 µM | IC50 [3]: 8.7 µM | IC50 [4]: 8.3 µM | IC50 [5]: 42.5 µM

Structure (SMILES): COc1cc([C@@H]2c3cc4c(cc3[C@@H](Nc3nc(CC(=O)N5CCN(C)CC5)cs3)[C@H]3COC(=O)[C@H]23)OCO4)cc(OC)c1O
IC50 [1]: 18.7 µM | IC50 [2]: 27.4 µM | IC50 [3]: 16.5 µM | IC50 [4]: 22.3 µM | IC50 [5]: 28.1 µM

Structure (SMILES): COc1cc([C@@H]2c3cc4c(cc3[C@@H](Nc3nc(CC(=O)NC5CC5)cs3)[C@H]3COC(=O)[C@H]23)OCO4)cc(OC)c1O
IC50 [1]: 10.2 µM | IC50 [2]: 19.1 µM | IC50 [3]: 17.2 µM | IC50 [4]: 11.1 µM | IC50 [5]: 56 µM

Structure (SMILES): COc1cc([C@@H]2c3cc4c(cc3[C@@H](O[C@@H]3O[C@@H]5CO[C@@H](C)O[C@H]5[C@H](O)[C@H]3O)[C@H]3COC(=O)[C@H]23)OCO4)cc(OC)c1O [ETOPOSIDE]
IC50 [1]: 9.2 µM | IC50 [2]: 18.7 µM | IC50 [3]: 11.2 µM | IC50 [4]: 9.1 µM | IC50 [5]: 25.7 µM

Structure (SMILES): CCOC(=O)Cc1csc(N[C@@H]2c3cc4c(cc3[C@@H](c3cc(OC)c(O)c(OC)c3)[C@H]3C(=O)OC[C@@H]32)OCO4)n1
IC50 [1]: 0.12 µM | IC50 [2]: 7 µM | IC50 [3]: 12.5 µM | IC50 [4]: 9.3 µM | IC50 [5]: 44.4 µM

inhibition [12]: Active
Structure (SMILES): CCOC(=O)c1csc(N[C@@H]2c3cc4c(cc3[C@@H](c3cc(OC)c(O)c(OC)c3)[C@H]3C(=O)OC[C@@H]32)OCO4)n1
inhibition [6]: Dose-dependent effect | Activity [7]: Dose-dependent effect | Activity [8]: Dose-dependent effect | IC50 [1]: 0.13 µM | Activity [9]: Dose-dependent effect | Activity [10]: Dose-dependent effect | Activity [11]: Dose-dependent effect | IC50 [2]: 5 µM | IC50 [3]: 5.6 µM | IC50 [4]: 0.16 µM | Activity [13]: Active | inhibition [14]: Dose-dependent effect | IC50 [5]: 55.3 µM | Activity [15]: Dose-dependent effect | Activity [16]: Dose-dependent effect

Structure (SMILES): COc1cc([C@@H]2c3cc4c(cc3[C@@H](Nc3nc(CC(=O)NC5CCCCC5)cs3)[C@H]3COC(=O)[C@H]23)OCO4)cc(OC)c1O
IC50 [1]: 16.3 µM | IC50 [2]: 19.1 µM | IC50 [3]: 10.7 µM | IC50 [4]: 9.4 µM | IC50 [5]: 77.8 µM

inhibition [12]: Active
Structure (SMILES): COc1cc([C@@H]2c3cc4c(cc3[C@@H](Nc3nc(CC(=O)N5CCN(C6CCCC6)CC5)cs3)[C@H]3COC(=O)[C@H]23)OCO4)cc(OC)c1O
inhibition [6]: Dose-dependent effect | Activity [7]: Dose-dependent effect | Activity [8]: Dose-dependent effect | IC50 [1]: 8.5 µM | Activity [9]: Dose-dependent effect | Activity [10]: Dose-dependent effect | Activity [11]: Dose-dependent effect | IC50 [2]: 9.2 µM | IC50 [3]: 4.4 µM | IC50 [4]: 1.3 µM | Activity [13]: Active | inhibition [14]: Dose-dependent effect | IC50 [5]: 66.7 µM | Activity [15]: Dose-dependent effect | Activity [16]: Dose-dependent effect

Structure (SMILES): COc1cc([C@@H]2c3cc4c(cc3[C@@H](Nc3nc(CC(=O)NC5CCCC5)cs3)[C@H]3COC(=O)[C@H]23)OCO4)cc(OC)c1O
IC50 [1]: 19.1 µM | IC50 [2]: 21 µM | IC50 [3]: 14.1 µM | IC50 [4]: 9.1 µM | IC50 [5]: 29 µM

Structure (SMILES): COc1cc([C@@H]2c3cc4c(cc3[C@@H](Nc3nc(CC(=O)N5CCOCC5)cs3)[C@H]3COC(=O)[C@H]23)OCO4)cc(OC)c1O
IC50 [1]: 15.1 µM | IC50 [2]: 37.2 µM | IC50 [3]: 14.8 µM | IC50 [4]: 18.7 µM | IC50 [5]: 33.5 µM
